# pPAFAH FP inh: inhibitors of human plasma PAF acetylhydrolase (pPAFAH). AID 463082. Q13093. inhibition, % at 3.39 µM. 330,000 compounds, 1.5% hits. recombinant pPAFAH, FP-rhodamine probe fluorescence polarization;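 active = inhibition above the mean inhibition across the screen plus 3 SD, cut at about 25% in these data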;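 note: inhibitors block binding of the rhodamine activity-based probe so polarization drops; 0% = enzyme with DMSO and 100% = wells lacking pPAFAH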
# Target sequence (Q13093 whole entry, looked up): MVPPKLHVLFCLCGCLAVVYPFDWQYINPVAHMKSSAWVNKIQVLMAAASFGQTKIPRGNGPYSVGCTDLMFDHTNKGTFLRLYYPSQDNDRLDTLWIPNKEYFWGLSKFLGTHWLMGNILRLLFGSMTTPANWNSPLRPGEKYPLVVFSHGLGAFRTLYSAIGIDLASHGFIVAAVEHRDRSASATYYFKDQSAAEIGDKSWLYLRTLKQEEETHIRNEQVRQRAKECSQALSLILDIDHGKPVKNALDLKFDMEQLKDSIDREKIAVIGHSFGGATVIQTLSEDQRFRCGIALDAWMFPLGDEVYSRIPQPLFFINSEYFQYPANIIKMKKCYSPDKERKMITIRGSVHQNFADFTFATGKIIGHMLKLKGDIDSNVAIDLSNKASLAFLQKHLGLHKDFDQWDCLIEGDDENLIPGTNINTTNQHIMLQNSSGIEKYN
# PAFAH2 FP inh: PAFAH2 (human) inhibition | AID 492956 | 340,000 compounds, 0.99% hits | inhibition, % at 3.39 µM | recombinant PAFAH2, FP-rhodamine activity probe, fluorescence polarization;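 active = inhibition above the mean over all tested compounds plus 3 SD, cut at about 30% in these data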;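 note: inhibitors block probe labeling of enzyme so polarization drops; 0% = enzyme with DMSO and 100% = wells lacking PAFAH2 protein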
# HTRA1 inh: HTRA1 (human) protease inhibition. 340,000 compounds, 0.5% hits. recombinant HTRA1, FP-rhodamine activity-based probe, fluorescence polarization. Q92743. inhibition, % at 5.96 µM; in the data active = inhibition above about 36%;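 note: 0% = enzyme with DMSO and 100% = wells lacking enzyme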
# ABHD4 inh: inhibitors of mouse ABHD4. purified mABHD4, FP-Rh probe fluorescence polarization. inhibition, % at 8.92 µM. 370,000 compounds, 0.54% hits;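 active = inhibition exceeding the mean over every tested compound plus 3 SD, cut at about 30% in these data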;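 note: 0% = plate median of compound wells and 100% = S159A mutant with DMSO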
#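 Assay system: wild-type mouse ABHD4 protein; compound: single nominal dose of 8.92 µM, 0.89% DMSO final; schedule: 45 min + 60 min at 25 °C; measured by: FP readout, ex 525 nm / em 598 nm; evaluation: % inhibition of FP-Rh probe binding versus controls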
# PAFAH1B2 inh: blocks human PAF acetylhydrolase 1b catalytic subunit 2; inhibition, % at 3.39 µM; AID 492953; recombinant PAFAH1B2, FP-rhodamine activity probe, fluorescence polarization; P68402; 340,000 compounds, 1.2% hits;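 active = inhibition above the mean of all tested compounds plus 3 SD, cut at about 24% in these data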;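 note: 0% = enzyme with DMSO and 100% = wells lacking PAFAH1B2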
# PAFAH1B3 inh: blocks human PAF acetylhydrolase 1B catalytic subunit 3 | Q15102 | recombinant PAFAH1B3, FP-rhodamine probe, fluorescence polarization | inhibition, % at 3.39 µM | 340,000 compounds, 0.28% hits | AID 492972;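 active = inhibition above the screen-wide average of all tested compounds plus 3 SD, cut at about 25% in these data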;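 note: 0% = enzyme with DMSO only and 100% = wells lacking PAFAH1B3 protein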
# PAFAH2 confirm: confirmation of human PAFAH2 inhibitors; inhibition, % at 3.39 µM; recombinant PAFAH2, FP-rhodamine activity probe, fluorescence polarization; shares compounds with PAFAH2 FP inh; 2,300 compounds, 65% hits;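 active = mean inhibition over three repeats above a set limit taken from the earlier primary screen, cut at about 30% in these data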;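 note: inhibitor blocks binding of rhodamine activity probe so polarization falls; 0% = enzyme with DMSO and 100% = wells lacking PAFAH2 protein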
# * hit, by the source's call; . = no result given. This is a sample that favours compounds with a hit; in the whole collection about 2.8% have one here.
SMILES,pPAFAH FP inh,PAFAH2 FP inh,HTRA1 inh,ABHD4 inh,PAFAH1B2 inh,PAFAH1B3 inh,PAFAH2 confirm
CC(=O)O[C@H]1[C@H](OC(C)=O)C[C@]2(OC(C)=O)C[C@H]1OC2=O,.,.,.,-3,.,.,.
CC(=O)N1CCN(C(=O)c2ccc(Cl)c(S(=O)(=O)N3CCc4ccccc43)c2)CC1,5,-3,0,0,1,-6,.
C=CCN(CC#Cc1ccccc1)CC1CC1,.,.,.,-4,.,.,.
Cc1cc(NC(=O)COC(=O)CC2CCCC2)c([N+](=O)[O-])cc1C,22,56*,0,0,4,5,21
Cc1ccc(-c2c(C#N)c(N)n3c(nc4ccccc43)c2C#N)cc1,13,46*,-7,-10,5,5,34*
CCN(CC)S(=O)(=O)c1cccc(C(=O)N[C@H](C(=O)OCC(=O)Nc2ccccc2)C(C)C)c1,5,51*,26,3,5,-10,39*
CSCC[C@H](NC(=O)Nc1ccc(Oc2ccccc2)cc1)C(=O)O,1,38*,1,-10,6,7,22
COc1cc(OC)cc(-c2nc3ccccc3c(=O)o2)c1,6,55*,-8,-9,1,-1,68*
Cc1ccc(NC(=O)COC(=O)C2CC3C=CC2C3)cc1S(=O)(=O)N1CCCCC1 (stereo unspecified),13,60*,-18,-2,5,19,52*
Cc1ccccc1C(=O)NNC(=O)C12CC3CC(CC(C3)C1)C2,0,0,4,-8,9,1,.
COc1ccccc1C(=O)N1CCN(C(=O)[C@@H](Cc2ccccc2)NC(=O)[C@H]2O[C@@H](n3cnc(C(N)=O)n3)[C@H](O)[C@@H]2O)CC1,.,.,.,-2,.,.,.
Cc1noc(C)c1COc1ccc(C(=O)OCC(=O)NC23CC4CC(CC(C4)C2)C3)cc1,11,81*,-38,-3,2,7,80*
Cc1nc2ccccn2c1C(O)(c1ccccc1)c1ccccc1,.,.,.,0,.,.,.
COc1ccc(/C=C/C(=O)OCC(=O)NC2CCCC2)cc1OC,10,83*,4,0,2,16,78*
O=C1c2nc3ccccn3c2C(=O)N1Cc1ccccc1,4,38*,2,5,-6,-1,27
CC(Cl)C(=O)N1CCC(C(=O)NC2CCCc3ccccc32)CC1 (stereo unspecified),.,.,.,7,.,.,.
CCOC(=O)C1(Cc2ccccc2)CCN(Cc2ccnc3ccccc23)CC1,.,.,.,-6,.,.,.
O=C(CSc1nnc(-c2cccc(Cl)c2)n1Cc1ccco1)Nc1ccc2c(c1)OCO2,.,.,.,-21,.,.,.
Cn1c(Cc2cccs2)nnc1SCC(=O)Nc1ccc2c(c1)OCCO2,.,.,.,3,.,.,.
N#CCC(=O)Nc1ccc(C(=O)OCC(=O)C23CC4CC(CC(C4)C2)C3)cc1,2,63*,-40,-12,7,-5,62*
NC(=O)c1c(NC(=O)c2ccco2)sc2c1CCC2,7,-3,1,2,-2,4,.
COC(=O)[C@]12C[C@H](CC(=O)NCC34CC5CC(CC(C5)C3)C4)C(=O)N(Cc3ccc(Cl)cc3Cl)C1=C[C@H](C(C)(C)C)O[C@@H]2C,.,.,.,-1,.,.,.
CCOC(=O)C1(Cc2ccccc2)CCN(C2Cc3ccccc3C2)CC1,7,33*,-10,6,0,5,8
CC(/C=C1\N=C(SCc2ccccc2Cl)SC1=O)=C\c1ccccc1,9,46*,-20,0,-1,5,45*
Cc1cc(C(=O)OCC(=O)NC2(C#N)CCCCC2)c(C)o1,8,75*,6,-5,3,7,75*
O=C(COC(=O)/C=C/c1ccc(C(F)(F)F)cc1)NCC1CCCCC1,3,30*,8,3,3,2,22
